ChEMBL document CHEMBL1152615, “Cytosporones, coumarins, and an alkaloid from the endophytic fungus Pestalotiopsis sp. isolated from the Chinese mangrove plant Rhizophoramucronata” (Bioorg Med Chem, 2009)
Active and inactive are the calls of the source.

Experiments:
Type in all cases: functional, cell-based
[1] = system: HeLa; test: Cytotoxicity against human HeLa cells
In short: (§1)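 MTT assay. Cells kept in RPMI-1640 with Na-carbonate (pH 7.2) plus 10% FCS, at 37 °C under humidified 5% CO2/95% air. Seeded at 1500 cells/mL and exposed for 72 h to compounds in DMSO at several concentrations, with an initial test concentration of 10 µg/mL. MTT added for 3 h, then DMSO for 1 h to lyse cells; absorbance read at 595 nm. Negative control was medium with 0.1% EGMME/DMSO.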

[2] = system: L5178Y; test: Cytotoxicity against mouse L5178Y cells; in short: as §1
[3] = system: PC-12; test: Cytotoxicity against rat PC12 cells; in short: as §1

Measured: Activity

CC(=O)OCCCCCCCC1OC(=O)Cc2cc(O)cc(O)c21 (centres undefined)
inactive: all assays above

CCOC(=O)Cc1cc(O)cc(O)c1C(=O)CCCCCC(C)O (centres undefined)
inactive: all assays above

COc1cc(OC)c2oc(=O)c(CC(O)CO)cc2c1 (centres undefined)
inactive: all assays above

COc1cc(O)c2oc(=O)c(CC(O)CO)cc2c1 (centres undefined)
inactive: all assays above

CC(O)CCCCCC1OC(=O)Cc2cc(O)cc(O)c21 (centres undefined)
inactive: all assays above

CC(=O)OC(C)CCCCCC1OC(=O)Cc2cc(O)cc(O)c21 (centres undefined)
inactive: all assays above

CCCCCCCC(=O)c1c(O)cc(O)cc1CC(=O)OC
inactive: all assays above

COc1cc(OC)c2oc(=O)c(C(O)C(C)O)cc2c1 (centres undefined)
inactive: all assays above

COc1cc(OC)c2oc(=O)c(CC(C)O)cc2c1 (centres undefined)
inactive: all assays above

COc1cc(O)cc2cc(CO)c(=O)oc12
inactive: all assays above

COC(=O)Cc1cc(O)cc(O)c1C(=O)CCCCCC(C)O (centres undefined)
inactive: all assays above

CCCCCCCC1OC(=O)Cc2cc(O)cc(O)c21 (centres undefined)
inactive: all assays above

COc1cc(OC)c2oc(=O)c(CO)cc2c1
inactive: all assays above
